Consider 73 sequences from the array DNA melting data of Ke et al. (doi:10.1101/2024.01.08.574731).

Data set [1] is described as follows: folding enthalpy; higher = less favourable; fluorescence melt of hairpins on a sequencing array, two-state fit. To be noted: sodium 0.088 M. Summed up:
(§1)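 Folding enthalpy and melting temperature come from bootstrapped two-state fits to Cy3 fluorescence of library hairpins carrying annealed Cy3 and quencher oligos on a sequenced MiSeq flow cell. Imaging was done in 50 mM Na-HEPES pH 8.0, 25 mM NaCl, stepping by 2.5 °C up to 60 °C, and signals were normalised to pre-quench Cy3 and to control constructs. Results of four replicates were combined by inverse variance, and fitted temperatures were raised by 9.35 °C to match UV melts.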

Data set [2] can be described thus: melting temperature; fluorescence melt of hairpins on a sequencing array, two-state fit, raised by 9.35 °C to match UV melts. To be noted: sodium 0.088 M. In outline:
as §1

Turning to GTGAAACGAAAGTTGCAC (((.(((....))).))), in data set [1], the folding enthalpy is -31.2 kcal/mol. In data set [2], the Tm was 51.6 °C.
GTGAAAGGAAACTTTCAC (((((((....))))))): the folding enthalpy in data set [1] is -50.6 kcal/mol. Further, the Tm in data set [2] worked out at 54.1 °C.
In the case of GTGAACGAAAGTTAGCAC ((((((....)))..))), in data set [1], the folding enthalpy is -12.5 kcal/mol. Moreover, the Tm in data set [2] was 29.1 °C.
The matching figures for GTGAACGGAAACGTTTGC (..((((....))))..): -22.6 kcal/mol and 38.9 °C.
On the same counts, the results for GTGAAGAAATTCAC (((((....))))) are -18.8 kcal/mol and 38.3 °C.
With GTGAAGACGAAAGTCCAC (((..(((....)))))), the folding enthalpy in data set [1] is -18.4 kcal/mol. Besides, the Tm in data set [2] came out at 41.6 °C.
The matching figures for GTGAAGCGAAAGCTACAC (((.(((....))).))): -30.1 kcal/mol and 55.7 °C.
On the same counts, the results for GTGAAGCGAAAGCTGCAC (((.(((....))).))) are -35 kcal/mol and 61 °C.
Turning to GTGAAGGGAAACCCTCAC ((((.((....)).)))), the folding enthalpy in data set [1] was -26.9 kcal/mol. The Tm in data set [2] was 43.3 °C.
In the case of GTGAAGGGAAACTTTCAC (((((.(....).))))), in data set [1], the folding enthalpy was -24.8 kcal/mol. In addition, in data set [2], the Tm came out at 40.2 °C.
The matching figures for GTGAATCGAAAGATCCAC (((.(((....))).))): -27.7 kcal/mol and 43.4 °C.
The matching figures for GTGACAACGAAAGTTCAC (((..(((....)))))): -11.1 kcal/mol and 34.8 °C.
Turning to GTGACACCGAAAGGTCAC (((..(((....)))))), the folding enthalpy in data set [1] was -25 kcal/mol. In data set [2], the Tm amounted to 47.8 °C.
On the same counts, the results for GTGACACGAAAGTGCAC (((.(((....)))))) are -17.3 kcal/mol and 53.2 °C.
On the same counts, the results for GTGACATCGAAAGATCAC (((..(((....)))))) are -16.2 kcal/mol and 33 °C.
For GTGACCACGAAAGTGCAC (((..(((....)))))), the folding enthalpy in data set [1] is -12 kcal/mol. The Tm in data set [2] amounted to 32 °C.
On the same counts, the results for GTGACCCGAAAGGGACAC (((.(((....))).))) are -40.2 kcal/mol and 61.8 °C.
On to GTGACCGAAAGGTACCAC ((((((....)))..))), for which, in data set [1], the folding enthalpy is -11.6 kcal/mol. In data set [2], the Tm was 35.1 °C.
For GTGACCGAAAGGTCGCAC ((((((....)))..))), in data set [1], the folding enthalpy is -11.1 kcal/mol. In data set [2], the Tm came out at 58.6 °C.
The matching figures for GTGACCGAAAGGTTACAC ((((((....)))..))): -16.6 kcal/mol and 49.8 °C.
On the same counts, the results for GTGACCGAAAGGTTCCAC ((((((....)))..))) are -9.64 kcal/mol and 33.2 °C.
The matching figures for GTGACCTCGAAAGAGCAC (((..(((....)))))): -14.8 kcal/mol and 30.9 °C.
In the case of GTGACGCGAAAGCGCCAC (((.(((....))).))), in data set [1], the folding enthalpy was -33.9 kcal/mol. Moreover, the Tm in data set [2] came to 68 °C.
The matching figures for GTGACGGGAAACCGTCGC (.(((((....))))).): -24.8 kcal/mol and 62.6 °C.
The matching figures for GTGACGGGAAACCGTTAC ((.((((....)))).)): -22.2 kcal/mol and 51.9 °C.
On the same counts, the results for GTGACTGGAAACAATCAC ((((.((....)).)))) are -20.1 kcal/mol and 36 °C.
Turning to GTGAGACGAAAGTCCCAC (((.(((....))).))), the folding enthalpy in data set [1] is -27.3 kcal/mol. Moreover, the Tm in data set [2] amounted to 50.4 °C.
The matching figures for GTGAGACGAAAGTCGCAC (((.(((....))).))): -31.9 kcal/mol and 64.5 °C.
On the same counts, the results for GTGAGAGAAATCTCAC ((((((....)))))) are -32.4 kcal/mol and 51.7 °C.
The matching figures for GTGAGAGGAAACCCTCAC (((((.(....).))))): -26.2 kcal/mol and 43.5 °C.
As for GTGAGAGGAAACTCCCAC (((.(((....))).))), the folding enthalpy in data set [1] was -24.7 kcal/mol. In addition, the Tm in data set [2] was 36.6 °C.
The matching figures for GTGAGAGGAAACTCTCGC (.(((((....))))).): -27.2 kcal/mol and 51.2 °C.
For GTGAGCCGAAAGGCACAC (((.(((....))).))), the folding enthalpy in data set [1] was -28.9 kcal/mol. Moreover, the Tm in data set [2] amounted to 59.8 °C.
Consider GTGAGCGAAAGCTACCAC ((((((....)))..))), for which the folding enthalpy in data set [1] was -10.5 kcal/mol. The Tm in data set [2] is 35.9 °C.
With GTGAGCGAAAGCTCCAC ((((((....))).))), the folding enthalpy in data set [1] is -11.3 kcal/mol. Besides, the Tm in data set [2] came out at 48.3 °C.
On the same counts, the results for GTGAGCGAAAGCTCGCAC ((((((....)))..))) are -11.7 kcal/mol and 55.1 °C.
On the same counts, the results for GTGAGCGAAAGCTTCAC ((((((....))).))) are -19.1 kcal/mol and 50.9 °C.
Take GTGAGCGAAAGCTTTCAC ((((((....)))..))): the folding enthalpy in data set [1] was -10.7 kcal/mol. Further, the Tm in data set [2] was found to be 32.3 °C.
The matching figures for GTGAGCGGAAACACTCAC (((((.(....).))))): -43.7 kcal/mol and 47.7 °C.
The matching figures for GTGAGCGGAAACGCTCGC (.(((((....))))).): -18.4 kcal/mol and 62.7 °C.
As for GTGAGCGGAAACGTTCAC ((((.((....)).)))), in data set [1], the folding enthalpy was -41.2 kcal/mol. Also, the Tm in data set [2] is 52.8 °C.
On the same counts, the results for GTGAGGGGAAACCCTTAC ((.((((....)))).)) are -26.7 kcal/mol and 44.5 °C.
On the same counts, the results for GTGAGTCCGAAAGGACAC (((..(((....)))))) are -13.1 kcal/mol and 49.6 °C.
The matching figures for GTGAGTGGAAACACTTGC (..((((....))))..): -23.9 kcal/mol and 36.4 °C.
For GTGATACGAAAGTACAC (((.(((....)))))), in data set [1], the folding enthalpy was -25.8 kcal/mol. Moreover, the Tm in data set [2] came out at 43.7 °C.
The matching figures for GTGATAGGAAACCATCAC (((((.(....).))))): -34.9 kcal/mol and 39.3 °C.
The matching figures for GTGATAGGAAACTATTAC ((.((((....)))).)): -25.8 kcal/mol and 34.1 °C.
On the same counts, the results for GTGATCCGAAAGGAACAC (((.(((....))).))) are -27.5 kcal/mol and 53.6 °C.
Consider GTGATCGAAAGATGACAC ((((((....)))..))), for which the folding enthalpy in data set [1] was -16.2 kcal/mol. Also, in data set [2], the Tm came out at 33.4 °C.
The matching figures for GTGATCGCGAAAGCGCAC (((..(((....)))))): -12.6 kcal/mol and 35.6 °C.
Take GTGATCGGAAACGATCAC (((((((....))))))): the folding enthalpy in data set [1] is -42.3 kcal/mol. For the same sequence, in data set [2], the Tm is 68.6 °C.
The matching figures for GTGATCGGAAACGATTAC ((.((((....)))).)): -24.4 kcal/mol and 48.2 °C.
In the case of GTGATGACGAAAGTCCAC (((..(((....)))))), the folding enthalpy in data set [1] is -18.4 kcal/mol. Further, the Tm in data set [2] was determined as 35.1 °C.
On to GTGATGGGAAACTATCAC (((((.(....).))))), for which the folding enthalpy in data set [1] was -32.2 kcal/mol. Further, in data set [2], the Tm was 45.6 °C.
On the same counts, the results for GTGATTCCGAAAGGACAC (((..(((....)))))) are -15.3 kcal/mol and 31.1 °C.
The matching figures for GTGATTGGAAACAGTCAC ((((.((....)).)))): -36.6 kcal/mol and 45.4 °C.
The matching figures for GTGCAACGAAAGTTCAC (((.(((....)))))): -13.2 kcal/mol and 45.7 °C.
For GTGCAACGAAAGTTTCAC (((.(((....))).))), in data set [1], the folding enthalpy was -21.4 kcal/mol. Further, the Tm in data set [2] was determined as 41 °C.
On the same counts, the results for GTGCACGAAAGTGAACAC ((((((....)))..))) are -15.4 kcal/mol and 52 °C.
Turning to GTGCACGAAAGTGAGCAC ((((((....)))..))), the folding enthalpy in data set [1] was -32.4 kcal/mol. In addition, the Tm in data set [2] was 51.6 °C.
Consider GTGCACGAAAGTGTCAC ((((((....))).))), for which the folding enthalpy in data set [1] is -22.3 kcal/mol. Moreover, the Tm in data set [2] worked out at 54.5 °C.
Regarding GTGCACGAAAGTGTGCAC ((((((....)))..))), the folding enthalpy in data set [1] was -34 kcal/mol. For the same sequence, in data set [2], the Tm is 62.6 °C.
The matching figures for GTGCACGGAAACGTGTAC ((.((((....)))).)): -41.8 kcal/mol and 55.8 °C.
Take GTGCACTCGAAAGAGCAC (((..(((....)))))): in data set [1], the folding enthalpy is -27.8 kcal/mol. For the same sequence, in data set [2], the Tm is 45.2 °C.
On the same counts, the results for GTGCAGGGAAACTTGCGC (.(((.(....).))).) are -31.2 kcal/mol and 42 °C.
Take GTGCATCCGAAAGGACAC (((..(((....)))))): the folding enthalpy in data set [1] was -11.7 kcal/mol. Besides, the Tm in data set [2] was 38.2 °C.
On the same counts, the results for GTGCCAACGAAAGTTCAC (((..(((....)))))) are -4.38 kcal/mol and 36.3 °C.
On the same counts, the results for GTGCCACGAAAGTGCCAC (((.(((....))).))) are -20.5 kcal/mol and 47.6 °C.
As to GTGCCACGAAAGTGTCAC (((.(((....))).))), the folding enthalpy in data set [1] is -30 kcal/mol. The Tm in data set [2] is 53.1 °C.
GTGCCAGGAAACCGGCAC (((((.(....).))))): the folding enthalpy in data set [1] was -42.2 kcal/mol. Further, the Tm in data set [2] was determined as 59.2 °C.
The matching figures for GTGCCCCGAAAGGGACAC (((.(((....))).))): -42.9 kcal/mol and 62.5 °C.
Take GTGCCCGAAAGGGGCCAC ((((((....)))..))): the folding enthalpy in data set [1] was -10.9 kcal/mol. In data set [2], the Tm worked out at 47.7 °C.
On the same counts, the results for GTGCCCGAAAGGGTCCAC ((((((....)))..))) are -10.3 kcal/mol and 41 °C.
